Here are results for one molecule from ChEMBL document CHEMBL4765230, “Discovery of Orally Efficacious Phosphoinositide 3-Kinase δ Inhibitors with Improved Metabolic Stability” (J Med Chem, 2016).

Data set [1] in a line: Clearance in dog at 1 mg/kg, iv. In kind it is ADME, organism-based, Canis lupus familiaris. As to conditions: in vivo.
The target of data set [2] is T1, Phosphatidylinositol 4,5-bisphosphate 3-kinase catalytic subunit delta isoform (Homo sapiens, UniProt O00329).
T1 sequence (O00329 whole entry): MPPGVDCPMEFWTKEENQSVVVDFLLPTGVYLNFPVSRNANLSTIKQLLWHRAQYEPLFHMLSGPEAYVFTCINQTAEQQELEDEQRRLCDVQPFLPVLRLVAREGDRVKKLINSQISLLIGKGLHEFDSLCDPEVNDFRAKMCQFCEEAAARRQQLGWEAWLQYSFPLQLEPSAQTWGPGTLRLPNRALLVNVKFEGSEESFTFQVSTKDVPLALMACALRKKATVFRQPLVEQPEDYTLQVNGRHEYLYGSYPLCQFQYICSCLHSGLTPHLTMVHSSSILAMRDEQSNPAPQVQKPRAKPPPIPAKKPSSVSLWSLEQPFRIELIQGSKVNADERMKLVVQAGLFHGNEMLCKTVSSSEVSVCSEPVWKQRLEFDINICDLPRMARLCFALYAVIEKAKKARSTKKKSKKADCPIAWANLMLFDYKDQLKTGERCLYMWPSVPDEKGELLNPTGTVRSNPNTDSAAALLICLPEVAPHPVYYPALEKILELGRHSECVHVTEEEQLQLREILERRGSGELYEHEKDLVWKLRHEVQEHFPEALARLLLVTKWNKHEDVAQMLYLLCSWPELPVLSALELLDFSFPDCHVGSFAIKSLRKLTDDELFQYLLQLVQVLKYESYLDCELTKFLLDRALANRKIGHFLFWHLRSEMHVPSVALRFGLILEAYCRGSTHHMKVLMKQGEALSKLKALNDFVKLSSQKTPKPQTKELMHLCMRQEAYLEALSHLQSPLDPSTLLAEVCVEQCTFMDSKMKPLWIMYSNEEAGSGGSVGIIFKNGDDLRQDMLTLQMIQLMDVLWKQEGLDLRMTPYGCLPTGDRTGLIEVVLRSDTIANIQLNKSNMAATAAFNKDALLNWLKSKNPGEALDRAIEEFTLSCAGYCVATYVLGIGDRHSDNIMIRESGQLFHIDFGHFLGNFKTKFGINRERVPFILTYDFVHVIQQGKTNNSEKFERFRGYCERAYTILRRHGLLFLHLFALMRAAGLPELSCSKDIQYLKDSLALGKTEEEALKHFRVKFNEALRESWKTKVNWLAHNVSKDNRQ
Kind of data set: Inhibition of PI3K p110delta in human basophil assessed as reduction in anti-FCepsilonR1 mAb-stimulated basophil activation preincubated for 60 mins followed by anti-FCepsilonR1 mAb stimulation and measured after 25 mins by flow cytometry analysis. In general terms: In flow cytometry, cells or beads pass a laser one at a time.

Data set [3] can be described thus: Clearance in Sprague-Dawley rat at 1 mg/kg, iv measured over 24 hrs by LC/MS/MS analysis. The settings on record: in vivo. In kind it is ADME, organism-based. In short, it runs like this:
(§1)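 Intravenous 1 mg/kg and oral 5 mg/kg doses. Vehicle: 5% ethanol/55% PEG 400/40% water for rats and dogs; 5% ethanol/22% PEG 400/73% water for cynomolgus; 5% ethanol/25% PEG 400/70% water for rhesus. Half-life and MRT from iv; mean ± SD, n = 3 per route.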

Data set [4] is described as follows: Terminal half life in Sprague-Dawley rat at 1 mg/kg, iv measured over 24 hrs by LC/MS/MS analysis. It counts as ADME, organism-based. As to conditions: in vivo, read-out: beta t1/2 (converted). In short, it runs like this: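 Single intravenous dose of 1 mg/kg. Vehicles: rats and dogs 5% ethanol/55% PEG 400/40% water; cynomolgus monkeys 5% ethanol/22% PEG 400/73% water; rhesus monkeys 5% ethanol/25% PEG 400/70% water. Plasma concentration–time data gave Vss and iv half-life. Reported as mean ± SD, n = 3.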

Data set [5] in a line: MRT in Sprague-Dawley rat at 1 mg/kg, iv measured over 24 hrs by LC/MS/MS analysis. It counts as ADME, organism-based. As to conditions: in vivo. In short, it runs like this: as §1
Data set [6] in a line: Oral bioavailability in Beagle dog at 5 mg/kg measured over 24 hrs by LC/MS/MS analysis. In kind it is ADME, organism-based, Canis lupus familiaris. The settings on record: in vivo. In short, it runs like this:
as §1

Data set [7] can be described thus: Clearance in cynomolgus monkey at 1 mg/kg, iv measured over 24 hrs by LC/MS/MS analysis. It counts as ADME, organism-based, Macaca fascicularis. As to conditions: in vivo. A digest of the protocol:
as §1

Data set [8] can be described thus: Clearance in rhesus monkey at 1 mg/kg, iv measured over 24 hrs by LC/MS/MS analysis. It counts as ADME, organism-based, Macaca mulatta. As to conditions: in vivo. In short, it runs like this:
as §1

Data set [9] relates to Rattus norvegicus. Kind of data set: Antiarthritic activity in Lewis rat model of Freund's incomplete adjuvant-induced arthritis assessed as reduction in ankle swelling at 3 mg/kg, po bid administered for 7 days at 12 hrs interval starting from day 10 to day 16 post-immunization by caliper method relative to control. The settings on record: time 7 day. Set-up: scale not given: the % may be the effect or the level left. In kind it is functional. In short, it runs like this:
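Established collagen-induced arthritis in female Lewis rats; oral dosing twice daily for 7 days from day 10 after second immunization. Right and left ankle diameters measured by caliper daily, days 9–18; ankle diameter AUC over days 11–18 compared with arthritic vehicle group (ANOVA, p < 0.05). n = 8/treatment group.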

The subject of data set [10] is Rattus norvegicus. The data set is described as follows: Antiarthritic activity in Lewis rat model of Freund's incomplete adjuvant-induced arthritis assessed as inhibition of pannus formation at 0.3 to 3 mg/kg, po bid administered for 7 days at 12 hrs interval starting from day 10 to day 16 post-immunization by microscopic analysis relative to control. Details: scale not given: the % may be the effect or the level left. In kind it is functional. As to conditions: dose 0.3-3 mg/kg, time 7 day. A digest of the protocol: (§2)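 Female Lewis rats with established collagen-induced arthritis dosed orally twice daily for 7 days at 0.3, 1 and 3 mg/kg, starting day 10 after second collagen immunization. Joint histopathology scored for pannus formation, cartilage damage, bone resorption and periosteal bone formation; ED50 derived. n = 8/treatment group, n = 4 normal controls.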

The test system of data set [11] is Rattus norvegicus. The data set is described as follows: Antiarthritic activity in Lewis rat model of Freund's incomplete adjuvant-induced arthritis assessed as inhibition of cartilage damage at 0.3 to 3 mg/kg, po bid administered for 7 days at 12 hrs interval starting from day 10 to day 16 post-immunization by microscopic analysis relative to control. Set-up: scale not given: the % may be the effect or the level left. The settings on record: dose 0.3-3 mg/kg, time 7 day. In kind it is functional. In short, it runs like this: as §2

Data set [12] deals with Rattus norvegicus. The data set is described as follows: Antiarthritic activity in Lewis rat model of Freund's incomplete adjuvant-induced arthritis assessed as inhibition of bone resorption at 0.3 to 3 mg/kg, po bid administered for 7 days at 12 hrs interval starting from day 10 to day 16 post-immunization by microscopic analysis relative to control. It counts as functional. Details: scale not given: the % may be the effect or the level left. As to conditions: dose 0.3-3 mg/kg, time 7 day. A digest of the protocol: as §2

A short description of data set [13]: Selectivity index, ratio of IC50 for inhibition of human full length PI3K p110gamma to IC50 for inhibition of human full length PI3K p110delta/p85alpha.
Data set [14] in a line: Mutagenecity in Salmonella typhimurium by Ames test. In kind it is toxicity. The settings on record: salmonella enterica subsp. enterica serovar typhimurium. In general terms: In the Ames test, an excess of revertant colonies over the control signals mutagenicity.
Data set [15] in a line: AUC infinity in Lewis rat at 1 to 5 mg/kg, po administered as single dose. It counts as ADME, organism-based. As to conditions: in vivo, dose 1-5 mg/kg. In short, it runs like this: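 Female Lewis rats given a single oral dose of 1 or 5 mg/kg; plasma concentration–time profiles determined; mean ± SD, n = 3.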

As for `N#Cc1c(N)nc(N)nc1N[C@H](c1nc2c(F)ccc(Cl)c2c(=O)n1-c1cccnc1)C1CC1` [GS-9901], the clearance in data set [1] is 9 mL/min/kg; in data set [3], 7.17 mL/min/kg; in data set [7] it was 6.83 mL/min/kg; in data set [8] it was 11.7 mL/min/kg. Moreover, in data set [2], the EC50 is 310 pM. In addition, the half-life in data set [4] was 2.04 h. Besides, in data set [5], the MRT amounted to 1.95 h. In data set [6], this molecule showed a bioavailability of 49%. In addition, the Activity was 65% in data set [9]; 58% in data set [10]; 50% in data set [11]; 50% in [12]; “Non-Toxic” in data set [14]. In addition, the Ratio IC50 in [13] was 190. The molecule also registered an AUC(0-inf) in data set [15] of 16 µM·h.

As usually defined, the clearance is a measure of how efficiently the substance is removed, as volume per time. The EC50 is the concentration needed to bring the measured effect to its halfway point. For orientation: MRT means the average time that molecules of a dose stay in the body. The term bioavailability denotes the share of a dose that reaches the circulation, judged against a reference dose that is usually intravenous. A word on the AUC(0-inf): it is the area under the concentration-time curve extrapolated to infinity.
